Screens from PubChem BioAssay.
Rows were chosen to be rich in hits. Some 3.4% of all compounds tested hit in one or more screens of this group.
AHR activator: AHR activators, primary screen, cell-based, luminescence, luciferase reporter, human; AHR-responsive luciferase reporter cells; activation, % at 5 µM; 2.5% of 320,000 active; AID 2796, 2010; in the data active = activation above about 47%;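 note: 0% = vehicle wells and 100% = reference agonist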
Arr AP2 block: inhibitors of beta-arrestin/AP2 binding, primary screen, biochemical, GPCR trafficking, flow cytometry | beta-arrestin 1 C-terminal peptide binding to AP2 beta2-adaptin appendage (human) | FITC-arrestin peptide / GST-AP2 beads; AP2 beta2 appendage carries R879A mutation | inhibition, % at 10 µM | 0.31% of 340,000 active | AID 504490, 2011;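 active = inhibition above a set limit, near 3 SD of compounds lacking own fluorescence, cut at about 54% in these data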;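 note: plate controls were DMSO wells for no effect and 5 µM unlabelled arrestin peptide for full effect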
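Measured by: flow cytometry, FL1 (488/535 nm); Material: AP2 appendage R879A on GSH beads; Evaluation: percent response; Timing: pre-incubation 12 min, peptide binding 1 h, room temperature; Also added: 50 nM FITC-arrestin peptide; Medium: PBS with 0.05% Tween 20 and 0.1% BSA.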
UCH37 inh: inhibitors of human UCH37 deubiquitinase, primary screen, biochemical, Ub-AMC cleavage, fluorescence; inhibition, % (no concentration beside the values); AID 588478, 2011; purified proteasome/UCH37; 0.33% of 330,000 active; Ubiquitin carboxyl-terminal hydrolase isozyme L5 (Homo sapiens), Q9Y5K5;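 active = mean inhibition over replicate wells above about 20%, limit read from the data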;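 note: 0% = compound-free wells with enzyme and 100% = wells lacking proteasome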
Target sequence (Q9Y5K5 whole entry, looked up): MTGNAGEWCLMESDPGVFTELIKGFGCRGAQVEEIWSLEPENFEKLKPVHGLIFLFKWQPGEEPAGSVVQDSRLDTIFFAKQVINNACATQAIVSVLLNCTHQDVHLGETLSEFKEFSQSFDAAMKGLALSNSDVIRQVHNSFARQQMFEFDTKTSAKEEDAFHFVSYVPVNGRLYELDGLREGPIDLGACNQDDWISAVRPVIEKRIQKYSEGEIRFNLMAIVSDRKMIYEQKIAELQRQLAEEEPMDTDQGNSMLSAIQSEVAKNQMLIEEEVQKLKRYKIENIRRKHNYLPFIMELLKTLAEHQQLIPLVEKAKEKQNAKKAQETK
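Material: human UCH37 enzyme supplied as purified proteasome complex / Amount: 0.15 nM proteasome as dispensed / Buffer or medium: pH 7.4 Tris-HCl (50 mM) with ovalbumin, ATP-MgCl2, DTT / Times: preincubation 30 min, reaction 25 min, room temperature / Technique: AMC fluorescence from Ub-AMC cleavage, excitation 355 nm, emission 460 nm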
A3G deaminase: APOBEC3G DNA deaminase inhibitors, primary screen, biochemical, fluorescence, single-stranded DNA substrate, uHTS; DNA dC->dU-editing enzyme APOBEC-3G (Homo sapiens), Q9HC16; recombinant A3G, ssDNA deamination FAM/TAMRA fluorescence; inhibition, % at 20 µM; 0.28% of 330,000 active;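 active = inhibition of at least 40% at 20 µM, with no more than 30% in the related APOBEC3A deaminase screen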;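 note: plate controls were DMSO wells with A3G for no effect and wells lacking A3G enzyme for full effect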
Target sequence (Q9HC16 whole entry, looked up): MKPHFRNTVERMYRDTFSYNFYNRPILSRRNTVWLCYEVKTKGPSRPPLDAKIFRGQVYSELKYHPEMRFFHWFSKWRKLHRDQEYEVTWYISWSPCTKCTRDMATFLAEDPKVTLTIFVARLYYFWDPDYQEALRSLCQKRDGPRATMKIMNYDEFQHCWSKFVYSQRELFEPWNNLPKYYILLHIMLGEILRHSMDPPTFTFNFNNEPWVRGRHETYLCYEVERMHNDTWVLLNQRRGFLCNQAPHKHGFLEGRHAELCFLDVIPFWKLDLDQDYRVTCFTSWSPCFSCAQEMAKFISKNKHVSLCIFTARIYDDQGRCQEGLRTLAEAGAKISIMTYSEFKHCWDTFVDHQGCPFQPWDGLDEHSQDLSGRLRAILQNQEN
PolyA inhibitor: polyadenylation inhibitors in yeast reporter cells, primary screen, luminescence, S. cerevisiae; activity score, % at 12 µM; S. cerevisiae SKY197-pL101 polyadenylation reporter, beta-gal luminescence; efflux-impaired pdr1/pdr3 knockout yeast; score 100 = 6 SD above DMSO; 0.02% of 300,000 active;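 active = lowest replicate activity score at least 50, where 100 means six control SD above control mean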;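 note: yeast exposed to compound for 9 h at 30 °C; higher score means more reporter readthrough which indicates perturbed polyadenylation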
A3A deaminase: APOBEC3A ssDNA deaminase inhibitors, primary screen, selectivity assay for APOBEC3G inhibitor project, biochemical, FAM/TAMRA oligo cleavage fluorescence; AID 493011, 2011; 0.41% of 330,000 active; inhibition, % at 20 µM; recombinant A3A, FAM/TAMRA ssDNA deamination fluorescence; DNA dC->dU-editing enzyme APOBEC-3A (Homo sapiens), P31941;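 active = at least 40% inhibition at 20 µM here, with at most 30% in a related deaminase screen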;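 note: plate controls were A3A with DMSO for no effect and wells lacking A3A enzyme for full effect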
* marks the source's active call; other numbers are inactive results; ? = inconclusive; . = not tested or not shown; ! = not active in a repeat.

SMILES	AHR activator	Arr AP2 block	UCH37 inh	A3G deaminase	PolyA inhibitor	A3A deaminase
CN(C)CCOC(=O)C1(c2ccccc2)CCOCC1	-1.2	-5.7	20.3*!	-3.2	24.8	-0.8
Cc1ccc2c(c1)[nH]c1c(=O)n(Cc3ccccn3)cnc12	49.1*	24.4	-2.5	-7.3	-12.7	-3.5
N/C(=N\c1nc2ccccc2o1)NC(=O)c1ccccc1NC(=O)c1ccccc1	65.6*	4.4	-40.0	1.5	.	0.9
Nc1nnnn1N=Cc1cccc(Br)c1	.	.	3.5	.	.	.
CCCSc1ccc(C(=O)Nc2ccc(Cl)cc2)cn1	59.9*	23.8	-0.3	-5.8	9.7	-2.3
COc1ccc(C=NNc2nnc(Cc3ccc(OC)c(OC)c3)c(=O)[nH]2)cc1OC	.	.	5.2	.	.	.
NC1=NC(=O)/C(=C\c2ccc(O)c([N+](=O)[O-])c2)S1	1.7	16.6	23.6*	-1.5	-5.1	2.7
COc1ccc2c(c1)-c1nc(N=Cc3cccc(OC)c3O)sc1CC2	.	.	5.0	.	.	.
COc1ccc(C=NNc2nncc3ccccc23)c(OC)c1	.	.	4.7	.	.	.
Clc1ccc(N2CCN(N=Cc3cccnc3)CC2)cc1	.	.	0.0	.	.	.
O=C(N=C1N=C2C=CC(Br)=CN2Cc2ccccc21)c1ccc([N+](=O)[O-])cc1[N+](=O)[O-]	94.2*	-0.9	.	-4.9	-27.9	2.5
O=C(CSc1nnc(SCc2ccc(Cl)cc2)s1)NN=Cc1ccccc1C(=O)O	.	.	3.2	.	.	.
COc1ccc(Nc2nc(N)c([N+](=O)[O-])c(NCCO)n2)cc1	21.1	3.0	.	-5.7	-3.7	-3.3
CCn1ncc(C(=O)Nc2ccc(F)cc2)c1C	59.8*	-11.7	4.8	-9.8	-5.4	-4.1
Cc1cc(C)nc(NN=Cc2ccc([N+](=O)[O-])o2)n1	.	.	13.4	.	.	.
COCCN=C1N[C@@H](c2ccccc2)C(C(=O)OC)=C(C)N1Cc1ccccc1	1.8	-6.6	-3.8	7.6	-7.4	33.5
CCOc1ccc(N=Nc2c(=O)[nH]n3c(=O)c4c([nH]c23)CCCC4)cc1	-0.4	11.4	24.6*	1.6	-9.6	3.2
CC(=O)Nc1ccc(-c2sc(Nc3cccc4ccccc34)n[n+]2-c2ccccc2)cc1	81.0*	0.2	6.5	-11.1	-6.4	-9.1
Nc1c(C(=O)c2cccs2)oc2ccccc12	49.4*	3.3	-6.5	-3.3	-11.7	2.9
COc1cc(C=NNS(=O)(=O)c2ccccc2)c(OC)c(OC)c1	.	.	3.4	.	.	.
O=C(Nc1ccccn1)c1cc2ccccc2cc1O	68.3*	3.3	4.5	-3.1	1.5	0.6
Cn1c2c(c3ccccc31)CCC2=NO	.	.	-0.1	.	.	.
Cc1ccc(C)c(Nc2nc(N)c3ccccc3n2)c1	10.5	-6.1	-18.8	-1.8	25.2	1.5
COc1ccc(N=Nc2ccc(O)c3ncccc23)cc1	48.0*	-2.0	7.2	14.0	28.6	-0.9
CCOc1cc(C=NNC(=O)c2ccc(CSc3nncn3C)cc2)ccc1OCC(=O)N1CCOCC1	.	.	2.7	.	.	.
SMILES	AHR activator	Arr AP2 block	UCH37 inh	A3G deaminase	PolyA inhibitor	A3A deaminase
CCSc1nncn1/N=C/c1ccc(OC)c(OC)c1	47.6*	1.7	.	-5.6	1.0	-0.2
CCCCCn1nc(C)c(C=NNC(=O)c2cc(C)oc2C)c1C	.	.	2.8	.	.	.
C/C(=N\Nc1nnc2c3ccccc3n(C)c2n1)c1ccc(C)o1	88.1*	-7.1	.	-1.2	-19.7	0.1
COc1ccc(CNC(=O)/C=C/c2ccccc2[N+](=O)[O-])cc1	10.2	-2.2	4.4	-5.9	23.1	-2.5
Cc1ccc(C(=O)N/N=C(/CC(=O)c2cccs2)C(F)(F)F)cc1	61.6*	2.6	.	-2.8	-3.3	-2.7
CCn1nc(C)c(C=NNC(=O)CSc2ccccn2)c1C	.	.	7.9	.	.	.
Cc1nc2ccc(Cl)cc2nc(C)c1=NO	.	.	2.3	.	.	.
Cc1cccc(OCCOCCSc2ncccn2)c1	61.8*	6.5	0.3	-4.9	7.9	-3.7
Cn1nc(-c2ccc(Cl)cc2)c2cc(C(=O)NCCCN3CCOCC3)sc21	55.5*	-1.6	-130.1	-6.2	?	1.3
Cc1cc[n+](-c2nc([O-])sc2C=NNc2ccc([N+](=O)[O-])cc2)cc1	.	.	8.0	.	.	.
Cc1cccc(C(=O)NN=Cc2ccc(OC3CSC3)cc2)c1	.	.	1.4	.	.	.
CN(C)C=NS(=O)(=O)c1cccn1-c1ncc(C(F)(F)F)cc1Cl	.	.	2.5	.	.	.
Cc1csc(NC(=O)c2cc3c(C)nn(Cc4ccccc4Cl)c3s2)n1	47.1*	-4.6	-38.0	-1.8	-18.7	-1.3
COC(=O)COc1ccc(S(=O)(=O)NCCC2=CCCCC2)cc1	1.6	26.3	0.4	7.3	-24.2	3.6
COc1ccccc1CN1CC(C(=O)NCCc2ccc(C)o2)CCC1=O (configuration not stated)	0.2	37.3	-2.3	-6.6	4.9	-9.2
Cc1cc(C=Nn2cnnc2)c(C)n1-c1ccc(Cl)cc1	.	.	3.4	.	.	.
COc1ccc(C(=O)Nc2ccc(C)cn2)c(OC)c1	49.0*	-7.0	2.6	-2.5	-8.5	1.7
Cc1ccc(NC(=O)c2cc3cccc([N+](=O)[O-])c3[nH]2)cc1	70.7*	12.4	4.2	-5.0	-3.7	-1.2
CCS(=O)(=O)c1nn2c(N)c(/C=C3/C=CC(=O)C(OC)=C3)c(=O)nc2s1	3.3	-7.3	21.8*	-6.5	10.4	-2.2
Cc1nnc(NC(=O)c2sc3nc(-c4cccs4)cc(C(F)(F)F)c3c2N)s1	17.9	8.7	.	-8.2	13.6	-4.1
COc1ccc(-c2cc(N)n(S(=O)(=O)Cc3ccccc3)n2)c(OC)c1	62.3*	1.4	2.1	-4.8	-17.8	-0.8
NC(=O)CSc1nnc2sc3ccccc3n12	4.6	-10.7	24.4*	-4.7	31.0	-4.4
O=S(=O)(Nc1ccc(O)cc1)c1cccc2cccnc12	-0.9	-3.1	4.1	-2.5	0.8	-1.7
Cc1nc(S/C(=C/c2ccc(-c3ccc(C(=O)O)cc3)o2)C(=O)O)n[nH]1	1.0	-4.2	.	4.0	-11.1	38.6
O=C(CN1CCOCC1)OCCCc1ccccc1	1.5	9.0	5.0	-1.5	-3.2	-1.4
O=C1c2ccccc2C(=O)N1OCc1ccccc1	90.2*	-5.0	0.2	-4.6	-5.4	1.9
